# Test results taken from ChEMBL document CHEMBL1153420, “Discovery of novel 1-azoniabicyclo[2.2.2]octane muscarinic acetylcholine receptor antagonists” (J Med Chem, 2009).
# Calls of active or inactive are those of the source. No cut-off for these calls is given here.
# Key:
# [1] = molecular target: T1, Muscarinic acetylcholine receptor M3 (Homo sapiens, UniProt P20309); experiment: Antagonist activity at human cloned muscarinic M3 receptor expressed in CHO cells assessed as inhibition of acetylcholine-induced calcium mobilization by FLIPR assay; type: functional, cell-based
# Target sequence in this assay (P20309 whole entry): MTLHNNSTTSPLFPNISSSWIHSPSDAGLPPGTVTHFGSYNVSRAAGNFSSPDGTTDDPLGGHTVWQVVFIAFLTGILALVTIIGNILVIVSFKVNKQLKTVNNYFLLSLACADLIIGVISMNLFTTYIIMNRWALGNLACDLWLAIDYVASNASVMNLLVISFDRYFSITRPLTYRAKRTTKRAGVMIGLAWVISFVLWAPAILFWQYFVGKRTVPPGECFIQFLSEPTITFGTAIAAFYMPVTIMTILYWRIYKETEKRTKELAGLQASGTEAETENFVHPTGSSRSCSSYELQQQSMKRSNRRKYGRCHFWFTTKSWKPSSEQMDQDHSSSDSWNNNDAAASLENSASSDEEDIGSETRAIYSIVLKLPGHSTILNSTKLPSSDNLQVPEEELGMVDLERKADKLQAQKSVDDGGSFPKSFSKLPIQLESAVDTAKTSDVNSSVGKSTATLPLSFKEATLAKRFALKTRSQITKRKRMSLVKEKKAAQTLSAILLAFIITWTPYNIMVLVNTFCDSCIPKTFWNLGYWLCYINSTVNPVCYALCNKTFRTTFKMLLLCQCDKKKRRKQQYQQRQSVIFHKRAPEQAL
# [2] = molecular target: T1, Muscarinic acetylcholine receptor M3; experiment: Antagonist activity at human cloned muscarinic M3 receptor expressed in CHO cells assessed as inhibition of acetylcholine-induced calcium mobilization by single concentration kinetic based-FLIPR assay; type: functional, cell-based; settings: read-out: pA2 (converted)
# Target sequence in this assay (P20309 whole entry): as above
# [3] = molecular target: T1, Muscarinic acetylcholine receptor M3; experiment: Antagonist activity at human muscarinic M3 receptor assessed as inhibition of carbachol-induced bronchus contraction; type: functional; settings: read-out: pA2 (converted)
# Target sequence in this assay (P20309 whole entry): as above
# Mus musculus [4] = experiment: Inhibition of methacholine-induced bronchoconstriction in intranasally single dosed conscious BALB/c mouse by plethysmography; type: functional
# Mus musculus [5] = experiment: Inhibition of methacholine-induced bronchoconstriction in intranasally single dosed conscious BALB/c mouse assessed as time to 50% loss of maximum protection at 0.5 ug by plethysmography; type: functional
# Procedure, shortened: (§1)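 Conscious mice dosed intranasally in 50 µL vehicle (10% DMSO), then methacholine challenge; barometric plethysmography measured enhanced pause (Penh) at times from 15 min to 96 h after dosing; duration taken as time to 50% loss of maximum protection.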
# [6] = molecular target: T2, Muscarinic acetylcholine receptor M1 (Homo sapiens, UniProt P11229); experiment: Antagonist activity at human cloned muscarinic M1 receptor expressed in CHO cells assessed as inhibition of acetylcholine-induced calcium mobilization by single concentration kinetic based-FLIPR assay; type: functional, cell-based; settings: read-out: pA2 (converted)
# T2 sequence (P11229 whole entry): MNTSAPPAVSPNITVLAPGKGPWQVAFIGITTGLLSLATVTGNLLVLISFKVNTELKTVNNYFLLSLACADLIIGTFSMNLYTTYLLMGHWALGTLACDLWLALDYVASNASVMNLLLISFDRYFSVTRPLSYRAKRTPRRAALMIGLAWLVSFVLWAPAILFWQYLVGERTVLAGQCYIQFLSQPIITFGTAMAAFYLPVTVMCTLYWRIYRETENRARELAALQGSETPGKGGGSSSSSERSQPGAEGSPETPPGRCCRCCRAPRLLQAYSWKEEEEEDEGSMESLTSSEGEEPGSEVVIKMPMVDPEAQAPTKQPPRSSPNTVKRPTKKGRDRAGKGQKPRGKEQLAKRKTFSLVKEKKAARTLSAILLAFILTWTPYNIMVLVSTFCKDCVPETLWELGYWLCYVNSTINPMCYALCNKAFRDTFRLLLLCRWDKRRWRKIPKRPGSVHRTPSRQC
# [7] = molecular target: T3, Muscarinic acetylcholine receptor M2 (Homo sapiens, UniProt P08172); experiment: Antagonist activity at human cloned muscarinic M2 receptor expressed in CHO cells assessed as inhibition of acetylcholine-induced calcium mobilization by single concentration kinetic based-FLIPR assay; type: functional, cell-based; settings: read-out: pA2 (converted)
# T3 sequence (P08172 whole entry): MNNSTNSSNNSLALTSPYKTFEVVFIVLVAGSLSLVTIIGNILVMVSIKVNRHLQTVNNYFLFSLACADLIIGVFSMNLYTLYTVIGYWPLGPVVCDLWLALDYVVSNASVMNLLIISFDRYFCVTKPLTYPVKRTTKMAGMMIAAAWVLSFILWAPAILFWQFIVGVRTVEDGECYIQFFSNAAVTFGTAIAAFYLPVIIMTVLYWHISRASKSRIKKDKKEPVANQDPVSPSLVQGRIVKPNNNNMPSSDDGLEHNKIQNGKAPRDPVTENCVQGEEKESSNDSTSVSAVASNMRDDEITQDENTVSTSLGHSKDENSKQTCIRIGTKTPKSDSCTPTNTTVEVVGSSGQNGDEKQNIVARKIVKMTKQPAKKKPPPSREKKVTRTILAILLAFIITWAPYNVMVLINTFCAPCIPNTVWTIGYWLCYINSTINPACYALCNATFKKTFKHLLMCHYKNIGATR
# [8] = Clearance in rat plasma at 3.5 mg/kg, iv; type: ADME, organism-based; parameters: dose 3.5 mg/kg, route intravenous
# Procedure, shortened: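 Systemic plasma clearance in rat after intravenous dosing.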
# [9] = molecular target: T1, Muscarinic acetylcholine receptor M3; experiment: Antagonist activity at human muscarinic M3 receptor assessed as offset time for 50% of carbachol-induced human bronchus contraction to return at 10 nM; type: functional
# Procedure, shortened: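 Human bronchial strips (primary, secondary or tertiary airways, obtained at autopsy) were mounted in organ baths on force-displacement transducers. Strips were preincubated 2 h with 10 nM antagonist, then given increasing carbachol to […]. Antagonist was then removed and tissue superfused with carbachol-containing buffer while tension recovery was tracked. The result is minutes to 50% reversal of blockade (off t50).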
# Target sequence in this assay (P20309 whole entry, looked up): as the sequence (P20309 whole entry) above
# [10] = molecular target: T2, Muscarinic acetylcholine receptor M1; experiment: Displacement of [3H]N-methyl scopolamine from human cloned muscarinic M1 receptor expressed in CHO cells coexpressing Gqi5 by scintillation proximity assay; type: cell-based
# Procedure, shortened: (§2)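 Scintillation proximity assay on membranes from CHO cells expressing human M1, M2 or M3 receptors, competing against 0.5 nM [3H]-N-methyl scopolamine; Ki reported as mean of three independent assays.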
# [11] = molecular target: T3, Muscarinic acetylcholine receptor M2; experiment: Displacement of [3H]N-methyl scopolamine from human cloned muscarinic M2 receptor expressed in CHO cells coexpressing Gqi5 by scintillation proximity assay; type: cell-based; procedure, shortened: as §2
# [12] = molecular target: T1, Muscarinic acetylcholine receptor M3; experiment: Displacement of [3H]N-methyl scopolamine from human cloned muscarinic M3 receptor expressed in CHO cells coexpressing Gqi5 by scintillation proximity assay; type: cell-based
# Target sequence in this assay (P20309 whole entry): as the sequence (P20309 whole entry) above
# [13] = molecular target: T1, Muscarinic acetylcholine receptor M3; experiment: Antagonist activity at human cloned muscarinic M3 receptor expressed in CHO cells assessed as reversible inhibition of acetylcholine-induced calcium mobilization for 90 mins measured after 180 mins of washout period by FLIPR assay; type: functional, cell-based
# Procedure, shortened: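 CHO cells expressing cloned human M3 receptors were incubated 90 min with vehicle or 1.0, 10 or 100 nM compound, then washed out for 180 min with 18 buffer changes. Cells were then stimulated with ACh, and calcium mobilization was read by FLIPR. Reversibility was judged from ACh concentration-response curves against no-drug levels.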
# Target sequence in this assay (P20309 whole entry, looked up): as the sequence (P20309 whole entry) above
# Mus musculus [14] = experiment: Inhibition of methacholine-induced bronchoconstriction in intranasally single dosed conscious BALB/c mouse assessed as time to 50% loss of maximum protection at 0.05 ug by plethysmography; type: functional; procedure, shortened: as §1
# [15] = Clearance in rat plasma at 0.5 mg/kg, iv; type: ADME, organism-based; parameters: dose 0.5 mg/kg, route intravenous
# Procedure, shortened: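 Rats received a single intravenous dose of 0.5 mg/kg; systemic plasma clearance was reported in ml/min/kg.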
Compound,IC50 [1],Kb [2],further results
Cc1ccc(COCC[N+]23CCC(C(O)(c4ccccc4)c4ccccc4)(CC2)CC3)cc1,< 10 nM,0.0398 nM,
N#Cc1ccc(COCC[N+]23CCC(C(O)(c4ccccc4)c4ccccc4)(CC2)CC3)cc1,< 10 nM,0.398 nM,
OC(c1ccccc1)(c1ccccc1)C1CC2CCN1CC2 (stereo not drawn),6600 nM,,
OC(c1ccccc1)(c1ccccc1)C12CC[N+](CCCCCOc3ccccc3)(CC1)CC2,306 nM,,
CC[N+]12CCC(C(O)(c3ccccc3)c3ccccc3)(CC1)CC2,104 nM,,
C[N+]12CCC(C(O)(c3ccccc3)c3ccccc3)(CC1)CC2,935 nM,,
OC(c1ccccc1)(c1ccccc1)C12CC[N+](CC3CC3)(CC1)CC2,1960 nM,,
CCCC[N+]12CCC(C(O)(c3ccccc3)c3ccccc3)(CC1)CC2,135 nM,,
Cc1cccc(COCC[N+]23CCC(C(O)(c4ccccc4)c4ccccc4)(CC2)CC3)c1,< 10 nM,0.1 nM,
OC(c1ccccc1)(c1ccccc1)C12CC[N+](CCCCc3ccccc3)(CC1)CC2,< 10 nM,0.501 nM,
COc1cccc(COCC[N+]23CCC(C(O)(c4ccccc4)c4ccccc4)(CC2)CC3)c1,< 10 nM,2 nM,
COc1cccc(C(O)(c2cccc(OC)c2)C23CC[N+](CCOCc4ccccc4)(CC2)CC3)c1,17 nM,,
COCCC[N+]12CCC(C(O)(c3ccccc3)c3ccccc3)(CC1)CC2,829 nM,,
OC(c1ccccc1)(c1ccccc1)C1C[N+]2(CCc3ccccc3)CCC1CC2 (stereo not drawn),2820 nM,,
OC(c1ccccc1)(c1ccccc1)C12CC[N+](CCc3ccccc3)(CC1)CC2,87 nM,,
OC(c1ccccc1)(c1ccccc1)C12CC[N+](CCOCc3ccccc3Br)(CC1)CC2,22 nM,3.16 nM,
Cc1ccccc1COCC[N+]12CCC(C(O)(c3ccccc3)c3ccccc3)(CC1)CC2,13 nM,3.98 nM,
OC(CC1CN2CCC1CC2)(c1ccccc1)c1ccccc1 (stereo not drawn),145 nM,,
OC(c1ccccc1)(c1ccccc1)C12CC[N+](CCCCOc3ccccc3)(CC1)CC2,9.5 nM,10 nM,
OC(c1ccccc1)(c1ccccc1)C12CC[N+](CCOc3ccccc3)(CC1)CC2,< 10 nM,0.794 nM,
N#Cc1ccccc1COCC[N+]12CCC(C(O)(c3ccccc3)c3ccccc3)(CC1)CC2,5400 nM,,
OCCC[N+]12CCC(C(O)(c3ccccc3)c3ccccc3)(CC1)CC2,29500 nM,,

Compound,IC50 [1],Kb [2],further results
Cc1ccc(C(O)(c2ccc(C)cc2)C23CC[N+](CCOCc4ccccc4)(CC2)CC3)cc1,12 nM,,
OC(c1ccccc1)(c1ccccc1)C12CC[N+](CCOCc3ccc(Br)cc3)(CC1)CC2,< 10 nM,0.0398 nM,
OCC[N+]12CCC(C(O)(c3ccccc3)c3ccccc3)(CC1)CC2,486 nM,,
OC(c1ccccc1)(c1ccccc1)C12CC[N+](CCCOc3ccccc3)(CC1)CC2.[Br-],< 10 nM,,Kb [3]: 1.26 nM; ED50 (Mus musculus [4]): 0.08 µg; Activity (Mus musculus [5]): 34 h; Kb [6]: 3.16 nM; Kb [7]: 1.26 nM; clearance [8]: 37 mL/min/kg; Activity [9]: 57 min; Ki [10]: 0.64 nM; Ki [11]: 0.94 nM; Ki [12]: 0.13 nM; Activity [13]: inactive
OC(c1ccccc1)(c1ccccc1)C12CC[N+](CCOCc3ccccc3)(CC1)CC2.[Br-] [UMECLIDINIUM BROMIDE],,,ED50 (Mus musculus [4]): 0.02 µg; Activity (Mus musculus [14]): >48 h; Kb [6]: 0.316 nM; Kb [7]: 0.0316 nM; clearance [15]: 92 mL/min/kg; Activity [9]: 145 min; Ki [10]: 0.16 nM; Ki [11]: 0.15 nM; Activity [13]: Active
OC(c1ccccc1)(c1ccccc1)C12CC[N+](CCOCc3ccccc3)(CC1)C2,< 10 nM,0.398 nM,
OC(c1ccccc1)(c1ccccc1)C12CC[N+](CCOCc3ccccc3F)(CC1)CC2,< 10 nM,0.0398 nM,
OC(c1cccc(F)c1)(c1cccc(F)c1)C12CC[N+](CCOCc3ccccc3)(CC1)CC2,< 10 nM,0.251 nM,
OC(c1ccccc1)(c1ccccc1)C12CCN(CC1)CC2,1070 nM,,
OC(c1ccccc1)(c1ccccc1)C1CN2CCC1CC2 (stereo not drawn),1100 nM,,
NCC[N+]12CCC(C(O)(c3ccccc3)c3ccccc3)(CC1)CC2,850 nM,0.398 nM,
OC(c1ccccc1)(c1ccccc1)C12CC[N+](CCOCc3ccc(Cl)cc3)(CC1)CC2,< 10 nM,0.0631 nM,
COCC[N+]12CCC(C(O)(c3ccccc3)c3ccccc3)(CC1)CC2,30 nM,,
OC(CC1C[N+]2(CCc3ccccc3)CCC1CC2)(c1ccccc1)c1ccccc1 (stereo not drawn),122 nM,,
CC(C)(C)c1ccc(COCC[N+]23CCC(C(O)(c4ccccc4)c4ccccc4)(CC2)CC3)cc1,39 nM,,
OC(c1ccccc1)(c1ccccc1)C12CC[N+](CCOCc3ccc(F)cc3)(CC1)CC2,< 10 nM,0.0794 nM,
OC(c1ccccc1)(c1ccccc1)C12CC[N+](CCOCc3cccc(F)c3)(CC1)CC2,< 10 nM,0.0251 nM,
N#CC(c1ccccc1)(c1ccccc1)C12CC[N+](CCOCc3ccccc3)(CC1)C2,< 10 nM,0.501 nM,
OC(c1ccccc1)(c1ccccc1)C12CC[N+](CCOCc3cccc(Br)c3)(CC1)CC2,< 10 nM,0.126 nM,
OC(c1ccc(F)cc1)(c1ccc(F)cc1)C12CC[N+](CCOCc3ccccc3)(CC1)CC2,< 10 nM,0.0631 nM,
CCC[N+]12CCC(C(O)(c3ccccc3)c3ccccc3)(CC1)CC2,208 nM,,
COc1ccc(C(O)(c2ccc(OC)cc2)C23CC[N+](CCOCc4ccccc4)(CC2)CC3)cc1,36 nM,,
